Values after ≈ are worked out from the molar mass of the structure shown. Active and inactive are the calls of the source. The calls are words filed in the database; no cut-off is given here.
Legend:
[1] = tested on: Enterococcus faecium; test: Antibacterial activity against Enterococcus faecium C68 assessed as bacterial growth inhibition after 16-20 hrs by broth microdilution method; type: functional
Method in brief: (§1)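 CLSI broth microdilution in cation-adjusted Mueller Hinton II broth, triplicate. Cultures grown to OD600 about 0.60-0.80, diluted 100-fold; final inoculum 5×10^5 CFU/mL. Compounds from 5 mg/mL DMSO stock diluted in medium, final 2% (v/v) DMSO plus 0.25% (v/v) glacial acetic acid. Incubated 35 °C, 16-20 h, then MIC read.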

[2] = tested on: Enterococcus faecium; test: Antibacterial activity against Enterococcus faecium C38 assessed as bacterial growth inhibition after 16-20 hrs by broth microdilution method; type: functional; method in brief: as §1
[3] = tested on: Enterococcus faecium; test: Antibacterial activity against vancomycin and teicoplanin-resistant Enterococcus faecium ATCC 700221 isolated from human faeces assessed as bacterial growth inhibition after 16-20 hrs by broth microdilution method; type: functional; conditions: ATCC 700221, Feces
Method in brief: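 Broth microdilution in cation-adjusted Mueller Hinton II broth, run to CLSI method, triplicate. Cells grown to OD600 ~0.60-0.80, diluted 100-fold; final inoculum 5×10^5 CFU/mL. Compounds from 5 mg/mL DMSO stocks diluted in medium, final 2% (v/v) DMSO plus 0.25% (v/v) glacial acetic acid. Incubated 35 °C for 16-20 h, then MIC read.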

[4] = Apparent intrinsic clearance in human liver S9 at 10 uM after 60 mins by UPLC analysis; type: ADME, subcellular, Liver S9 fraction; conditions: read-out: CLH(app)
Method in brief: (§2)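 Pooled human liver S9 (1 mg/mL) with 1 mM NADPH and 10 μM compound in sodium phosphate buffer (0.20 M phosphate, 0.15 M NaCl, pH 7.4), 37 °C for 60 min. Six time points quenched in acetonitrile with internal standard, analysed by UPLC-MRM. Half-life taken from first-order rate constant; CLint scaled with 45 mg protein/g liver and 20 g liver/kg. Run in duplicate.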

[5] = tested on: Liver; test: Half life in human liver S9 at 10 uM after 60 mins by UPLC analysis; type: ADME, subcellular, Liver S9 fraction; conditions: s9, 1 h; method in brief: as §2
[6] = tested on: Enterococcus faecium; test: microbe, parasite or virus in culture; conditions: NCTC 7171
[7] = tested on: Enterococcus faecium; test: Antibacterial activity against copper, erythromycin, teracycline-resistant and vancomycin and teicoplanin-sensitive Enterococcus faecium ATCC BAA2127 assessed as bacterial growth inhibition after 16-20 hrs by broth microdilution method; type: functional; method in brief: as §1
[8] = Induction of hemolysis in RBC (unknown origin) at 64 ug/ml; conditions: erythrocytes
[9] = tested on: Enterococcus faecium; test: Antibacterial activity against vancomycin-susceptible Enterococcus faecium 119-39A assessed as bacterial growth inhibition after 16-20 hrs by broth microdilution method; type: functional; method in brief: as §1
[10] = tested on: Plasma; test: Plasma protein binding in human at 10 uM by rapid equilibrium dialysis method; type: ADME, cell-free
Method in brief: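 Human plasma centrifuged to clear particulates, spiked with compound to final 10 μM in 0.1% DMSO. Dialysed against 0.1 M sodium phosphate buffer, pH 7.4, at 37 °C overnight with shaking in a rapid equilibrium dialysis device. Buffer and plasma sides extracted with acetonitrile containing internal standard and analysed by UPLC-MRM. Binding calculated as (Cp−Cf)/Cp×100.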

[11] = tested on: Staphylococcus aureus; test: Inhibition of Staphylococcus aureus PBP2a up to 100 ug/ml by BIOCILLIN FL based fluorescence analysis
Method in brief: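 Recombinant purified PBP2a (final 2 μM) preincubated with inhibitor in 25 mM Hepes, 1 M NaCl, pH 7.0, 37 °C, 10 min. BOCILLIN FL (final 20 μM) then added for 10 min at 37 °C. Samples boiled in SDS buffer and run on 12% SDS-PAGE. Fluorescent bands scanned and quantified against a no-inhibitor control.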

[12] = tested on: BL21-DE3; test: Inhibition of Enterococcus faecium D63r PBP5fm expressed in Escherichia coli BL21 (DE3) cells up to 100 ug/ml after 10 to 20 mins by BIOCILLIN FL-based fluorescence assay
Method in brief: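 Recombinant PBP5fm lacking the signal peptide, expressed in E. coli BL21(DE3) and purified by anion-exchange then chelating chromatography. Enzyme (40 μM) preincubated with inhibitor in 25 mM Hepes, 1 M NaCl, pH 7.0 at 37 °C for 20 min. BOCILLIN FL (30 μM) then added for a further 20 min. Bands resolved on 12% SDS-PAGE and fluorescence quantified against a no-inhibitor control.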

[13] = tested on: Enterococcus faecium; test: Antibacterial activity against Enterococcus faecium C9 assessed as bacterial growth inhibition after 16-20 hrs by broth microdilution method; type: functional; method in brief: as §1

Compound | MIC [6] | further results
CN[C@H](CC(C)C)C(=O)N[C@H]1C(=O)N[C@@H](CC(N)=O)C(=O)N[C@H]2C(=O)N[C@H]3C(=O)N[C@H](C(=O)N[C@H](C(=O)O)c4cc(O)cc(O)c4-c4cc3ccc4O)[C@H](O)c3ccc(c(Cl)c3)Oc3cc2cc(c3O[C@@H]2O[C@H](CO)[C@@H](O)[C@H](O)[C@H]2O[C@H]2C[C@](C)(N)[C@H](O)[C@H](C)O2)Oc2ccc(cc2Cl)[C@H]1O [VANCOMYCIN] | – | MIC [1]: 64 µg/mL (≈ 44.2 µM); MIC [2]: 64 µg/mL (≈ 44.2 µM); MIC [3]: 16 µg/mL (≈ 11 µM)
CC1=C(C(N)=O)C(c2ccc(OC(C)C)cc2)n2nc(SCc3ccccc3)nc2N1 (stereo unspecified) | 4 µg/mL (≈ 9.18 µM) | CLint scaled at 10 µM [4]: 10.9 mL/min/kg; MIC [2]: 32 µg/mL (≈ 73.5 µM); t1/2 [5]: 0.95 h; MIC [7]: 16 µg/mL (≈ 36.7 µM); Activity [8]: < 1%; MIC [3]: 8 µg/mL (≈ 18.4 µM)
CC1=C(C(N)=O)C(c2ccc(N(C)C)cc2)n2nc(SCc3ccc([N+](=O)[O-])cc3)nc2N1 (stereo unspecified) | 4 µg/mL (≈ 8.59 µM) | CLint scaled at 10 µM [4]: < 10.4 mL/min/kg; t1/2 [5]: > 1 h; MIC [9]: 16 µg/mL (≈ 34.4 µM); MBC [6]: 16 µg/mL (≈ 34.4 µM); MIC [7]: 32 µg/mL (≈ 68.7 µM); Activity [8]: 23%; MIC [3]: 8 µg/mL (≈ 17.2 µM)
CN(C)c1ccc(C2C3=C(CCCC3=O)Nc3nc(SCc4ccccc4)nn32)cc1 (stereo unspecified) | > 128 µg/mL | –
CC1=C(C(N)=O)C(c2ccc(N(C)C)cc2)n2nc(SCc3ccc(C(=O)O)cc3)nc2N1 (stereo unspecified) | > 128 µg/mL | –
CC1=C(C(=O)Nc2ccc(C)cc2C)C(c2cccs2)n2nc(SCc3cccc(Cl)c3)nc2N1 (stereo unspecified) | > 128 µg/mL | –
CC1=C(C(N)=O)C(c2ccc(OC(F)(F)F)cc2)n2nc(SCc3ccccc3)nc2N1 (stereo unspecified) | 8 µg/mL (≈ 17.3 µM) | –
O=C1CCCC2=C1C(c1ccc(Cl)cc1)n1nc(SCc3cccc4ccccc34)nc1N2 (stereo unspecified) | > 128 µg/mL | –
CC1=C(C(N)=O)C(c2ccsc2)n2nc(SCc3ccccc3)nc2N1 (stereo unspecified) | > 128 µg/mL | –
CSc1nc2n(n1)C(c1ccc(N(C)C)cc1)C(C(N)=O)=C(C)N2 (stereo unspecified) | > 128 µg/mL | –
CCc1ccc(C2C(C(=O)Nc3ccccc3)=C(C)Nc3nc(SCc4cccc(OC)c4)nn32)cc1 (stereo unspecified) | > 128 µg/mL | –
CC1=C(C(=O)Nc2ccccc2C)C(c2ccc(C)cc2)n2nc(SCc3cccc(C)c3)nc2N1 (stereo unspecified) | > 128 µg/mL | –
COc1ccc(CSc2nc3n(n2)C(c2ccc(N(C)C)cc2)C(C(N)=O)=C(C)N3)cc1 (stereo unspecified) | > 128 µg/mL | –
CC1=C(C(N)=O)C(c2ccc(N(C)C)cc2)n2nc(SCc3ccc(C#N)cc3)nc2N1 (stereo unspecified) | – | MIC [1]: 4 µg/mL (≈ 8.98 µM); CLint scaled at 10 µM [4]: < 10.4 mL/min/kg; PPB [10]: 96.8%; inhibition [11]: inactive; MIC [2]: 16 µg/mL (≈ 35.9 µM); t1/2 [5]: > 1 h; MIC [9]: 8 µg/mL (≈ 18 µM); MBC [6]: 16 µg/mL (≈ 35.9 µM); Activity [8]: 1%; inhibition [12]: inactive; MIC [13]: 4 µg/mL (≈ 8.98 µM); MIC [3]: 8 µg/mL (≈ 18 µM)
CC1=C(C(N)=O)C(c2ccc(N(C)C)cc2)n2nc(SCC(N)=O)nc2N1 (stereo unspecified) | > 128 µg/mL | –
CCOc1ccccc1C1C2=C(CCCC2=O)Nc2nc(SCc3ccc(C(=O)O)cc3)nn21 (stereo unspecified) | > 128 µg/mL | –
CC1=C(C(N)=O)C(c2ccc(O)cc2)n2nc(SCc3ccccc3)nc2N1 (stereo unspecified) | > 128 µg/mL | –
COc1ccc(C2C3=C(CCCC3=O)Nc3nc(SCc4ccc(F)cc4)nn32)cc1OC (stereo unspecified) | > 128 µg/mL | –
COc1ccc(C2C3=C(CCCC3=O)Nc3nc(SCc4ccc(C(=O)O)cc4)nn32)cc1 (stereo unspecified) | > 128 µg/mL | –
CSc1ccc(CSc2nc3n(n2)C(c2ccc(N(C)C)cc2)C(C(N)=O)=C(C)N3)cc1 (stereo unspecified) | > 128 µg/mL | –
COc1ccc(C2C(C(=O)Nc3ccc(C)cc3C)=C(C)Nc3nc(SCc4cccc(C)c4)nn32)cc1 (stereo unspecified) | > 128 µg/mL | –
CCOC(=O)c1nc2n(n1)C(c1ccc(N(C)C)cc1)C(C(N)=O)=C(C)N2 (stereo unspecified) | > 128 µg/mL | –
CCSc1ccc(C2C(C(N)=O)=C(C)Nc3nc(SCc4ccccc4)nn32)cc1 (stereo unspecified) | 4 µg/mL (≈ 9.14 µM) | CLint scaled at 10 µM [4]: < 10.4 mL/min/kg; t1/2 [5]: > 1 h; MIC [9]: 8 µg/mL (≈ 18.3 µM); MIC [7]: 16 µg/mL (≈ 36.6 µM); Activity [8]: 46%
CC1=C(C(N)=O)C(c2ccc(N3CCCC3)cc2)n2nc(SCc3ccccc3)nc2N1 (stereo unspecified) | 16 µg/mL (≈ 35.8 µM) | –
CCN(CC)CCOc1ccc(C2C(C(N)=O)=C(C)Nc3nc(SCc4ccccc4)nn32)cc1 (stereo unspecified) | > 128 µg/mL | –

Compound | MIC [6] | further results
COc1ccc(C2C(C(N)=O)=C(C)Nc3nc(SCc4ccccc4)nn32)cc1OC (stereo unspecified) | > 128 µg/mL | –
CCc1cccc(C2C(C(N)=O)=C(C)Nc3nc(SCc4ccccc4)nn32)c1 (stereo unspecified) | 16 µg/mL (≈ 39.5 µM) | –
CC1=C(C(N)=O)C(c2ccc(N(C)C)cc2)n2ncnc2N1 (stereo unspecified) | > 128 µg/mL | –
CC1=C(C(=O)Nc2ccc(C)cc2C)C(c2ccc(F)cc2)n2nc(SCc3cccc(C)c3)nc2N1 (stereo unspecified) | > 128 µg/mL | –
CC1=C(C(N)=O)C(c2ccc(N)cc2)n2nc(SCc3ccccc3)nc2N1 (stereo unspecified) | > 128 µg/mL | –
CC1=C(C(N)=O)C(c2ccc(N(C)C)cc2)n2nc(SCCNC(=O)OCc3ccccc3)nc2N1 (stereo unspecified) | > 128 µg/mL | –
CCc1ccc(C2C(C(=O)Nc3ccccc3OC)=C(C)Nc3nc(SCc4ccccc4)nn32)cc1 (stereo unspecified) | > 128 µg/mL | –
CC(=O)Nc1ccc(C2C(C(N)=O)=C(C)Nc3nc(SCc4ccccc4)nn32)cc1 (stereo unspecified) | 128 µg/mL (≈ 295 µM) | –
CNC(=O)C1=C(C)Nc2nc(SCc3ccccc3)nn2C1c1ccc(N(C)C)cc1 (stereo unspecified) | 8 µg/mL (≈ 18.4 µM) | –
COC(=O)c1nc2n(n1)C(c1ccc(N(C)C)cc1)C(C(N)=O)=C(C)N2 (stereo unspecified) | > 128 µg/mL | –
CC1=C(C(N)=O)C(c2ccc(N(C)C)cc2)n2nc(SCc3ccc(SC(F)(F)F)cc3)nc2N1 (stereo unspecified) | 8 µg/mL (≈ 15.4 µM) | –
CC1=C(C(N)=O)C(c2ccc(C#N)cc2)n2nc(SCc3ccccc3)nc2N1 (stereo unspecified) | 16 µg/mL (≈ 39.8 µM) | –
CC1=C(C(N)=O)C(c2ccc(C(F)(F)F)cc2)n2nc(SCc3ccccc3)nc2N1 (stereo unspecified) | 8 µg/mL (≈ 18 µM) | –
CC1=C(C(N)=O)C(c2ccc(C(=O)O)cc2)n2nc(SCCNC(=O)OCc3ccccc3)nc2N1 (stereo unspecified) | > 128 µg/mL | –
CC1=C(C(N)=O)C(c2ccc(C(C)C)cc2)n2nc(SCCNC(=O)OCc3ccccc3)nc2N1 (stereo unspecified) | > 128 µg/mL | –
CC1=C(C(N)=O)C(c2ncc[nH]2)n2nc(SCc3ccccc3)nc2N1 (stereo unspecified) | 32 µg/mL (≈ 87.1 µM) | –
CCN(CC)c1ccc(C2C(C(N)=O)=C(C)Nc3nc(SCc4ccccc4)nn32)cc1 (stereo unspecified) | 8 µg/mL (≈ 17.8 µM) | –
CC1=C(C(N)=O)C(c2cccc(OC(C)C)c2)n2nc(SCc3ccccc3)nc2N1 (stereo unspecified) | > 128 µg/mL | –
CC1=C(C(=O)Nc2ccccc2)C(c2ccc(C)cc2)n2nc(SCc3ccccc3C)nc2N1 (stereo unspecified) | > 128 µg/mL | –
CC1=C(C(N)=O)C(c2cccc(C(F)(F)F)c2)n2nc(SCc3ccccc3)nc2N1 (stereo unspecified) | 16 µg/mL (≈ 35.9 µM) | –
CC1=C(C(N)=O)C(c2ccc(N(C)C)cc2)n2nc(SCc3ccc(C)cc3)nc2N1 (stereo unspecified) | > 128 µg/mL | –
CCc1ccc(C2C(C(=O)Nc3ccccc3C)=C(C)Nc3nc(SCc4cccc(OC)c4)nn32)cc1 (stereo unspecified) | > 128 µg/mL | –
CC1=C(C(N)=O)C(c2ccc(C(=O)O)cc2)n2nc(SCc3ccccc3)nc2N1 (stereo unspecified) | > 128 µg/mL | –
CC1=C(C(N)=O)C(c2ccc(N(C)C)cc2)n2nc(Sc3ccccn3)nc2N1 (stereo unspecified) | > 128 µg/mL | –
CC1=C(C(N)=O)C(c2cccs2)n2ncnc2N1 (stereo unspecified) | > 128 µg/mL | –

— ChEMBL document CHEMBL3576783, “Synthesis and evaluation of 1,2,4-triazolo[1,5-a]pyrimidines as antibacterial agents against Enterococcus faecium” (J Med Chem, 2015)
